Experiments:
Staphylococcus aureus [1] = assay: Antibacterial activity against erythromycin-susceptible Staphylococcus aureus ATCC 25923 assessed as bacterial growth inhibition incubated for 24 hrs by CLSI protocol based broth microdilution method; format: functional
[2] = test system: Staphylococcus epidermidis; assay: Antibacterial activity against penicillin-resistant Staphylococcus epidermidis assessed as inhibition of bacterial growth measured by broth microdilution method; format: functional; details: time 24 hrs
Staphylococcus aureus [3] = assay: Ratio of MBC to MIC against penicillin-resistant Staphylococcus aureus; format: functional
Method in brief: (§1)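 MBC/MIC ratio from the broth microdilution MIC (24 h, 37 °C, MH broth) and the MBC (clear wells subcultured on tryptic soy agar, 24 h). A ratio ≤4 is read as bactericidal per CLSI.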

Staphylococcus aureus [4] = assay: Bactericidal activity against methicillin-resistant Staphylococcus aureus ATCC 43300 measured after 24 hrs by CLSI protocol based method; format: functional
Method in brief: (§2)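 MBC after broth microdilution. After 24 h, aliquots from clear wells were plated on tryptic soy agar and incubated aerobically 24 h at 37 °C. MBC was the lowest concentration giving no colonies.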

Enterococcus faecium [5] = assay: Antibacterial activity against vancomycin-resistant Enterococcus faecium ATCC 51559 assessed as bacterial growth inhibition incubated for 24 hrs by CLSI protocol based broth microdilution method; details: ATCC 51559, 24 h
Pseudomonas aeruginosa = assay: Antibacterial activity against penicillin-susceptible Pseudomonas aeruginosa ATCC27853 assessed as bacterial growth inhibition incubated for 24 hrs by CLSI protocol based broth microdilution method; format: functional
[6] = test system: Staphylococcus epidermidis; assay: Ratio of MBC to MIC against penicillin-resistant Staphylococcus epidermidis; format: functional; method in brief: as §1
Staphylococcus aureus [7] = assay: Antibacterial activity against methicillin-resistant Staphylococcus aureus ATCC 43300 assessed as inhibition of bacterial growth by broth microdilution method; format: functional; details: time 24 hrs
Method in brief: (§3)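 Broth microdilution MIC. A 0.5 McFarland suspension was diluted 10-fold and added at 1.5 × 10⁷ cfu/mL to 2-fold dilutions (0.125–64) in Mueller Hinton broth. Incubated aerobically 24 h at 37 °C. MIC was the lowest concentration with no visible turbidity.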

Bacillus subtilis [8] = assay: Antibacterial activity against penicillin-susceptible Bacillus subtilis ATCC 9372 assessed as bacterial growth inhibition incubated for 24 hrs by CLSI protocol based broth microdilution method; format: functional
Staphylococcus aureus [9] = assay: Antibacterial activity against Staphylococcus aureus assessed as inhibition of bacterial growth measured by broth microdilution method; format: functional; details: time 24 hrs
Method in brief: (§4)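 Broth microdilution in Mueller Hinton broth. A 0.5 McFarland suspension was diluted tenfold, giving an inoculum of 1.5 × 10⁷ cfu/mL. This was added to 2-fold serial compound dilutions from […]. Plates were incubated aerobically at 37 °C for 24 h. MIC was the lowest concentration with no visible turbidity.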

Streptococcus pyogenes [10] = assay: Antibacterial activity against erythromycin-resistant Streptococcus pyogenes 2 assessed as bacterial growth inhibition incubated for 24 hrs by CLSI protocol based broth microdilution method; format: functional
Bacillus subtilis [11] = assay: Bactericidal activity against penicillin-susceptible Bacillus subtilis ATCC 9372 measured after 24 hrs by CLSI protocol based method; format: functional
Method in brief: (§5)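 MBC followed on from the 24 h broth microdilution MIC plates. Aliquots from clear wells were spread on tryptic soy agar and incubated aerobically at 37 °C for 24 h. MBC was the minimum concentration giving no colonies.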

Enterococcus faecium [12] = assay: Antibacterial activity against vancomycin-susceptible Enterococcus faecium ATCC19434 assessed as bacterial growth inhibition incubated for 24 hrs by CLSI protocol based broth microdilution method; details: ATCC19434, 24 h
Staphylococcus aureus [13] = assay: Antibacterial activity against penicillin-resistant Staphylococcus aureus assessed as inhibition of bacterial growth measured by broth microdilution method; format: functional; details: time 24 hrs; method in brief: as §3
Escherichia coli = assay: Antibacterial activity against penicillin-susceptible Escherichia coli ATCC 25922 assessed as inhibition of bacterial growth measured by broth microdilution method; format: functional; details: time 24 hrs; method in brief: as §4
[14] = molecular target: T1, Cell division protein FtsZ (Bacillus subtilis, UniProt A5Z1V5); assay: Inhibition of FtsZ in Bacillus subtilis assessed as disruption of Z ring formation
T1 sequence (A5Z1V5 whole entry): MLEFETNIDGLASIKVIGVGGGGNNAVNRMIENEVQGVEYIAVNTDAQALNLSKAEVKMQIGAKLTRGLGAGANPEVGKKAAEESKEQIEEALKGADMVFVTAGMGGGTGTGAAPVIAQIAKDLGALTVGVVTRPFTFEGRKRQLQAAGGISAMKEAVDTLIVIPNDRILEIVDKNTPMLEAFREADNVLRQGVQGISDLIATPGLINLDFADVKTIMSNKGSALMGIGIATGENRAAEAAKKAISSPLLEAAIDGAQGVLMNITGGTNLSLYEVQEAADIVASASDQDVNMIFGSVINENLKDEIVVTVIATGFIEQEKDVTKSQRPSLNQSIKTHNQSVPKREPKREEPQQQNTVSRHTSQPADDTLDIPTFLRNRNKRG

Bacillus pumilus [15] = assay: Ratio of MBC to MIC against penicillin-susceptible Bacillus pumilus CMCC 63202; format: functional; method in brief: as §1
Bacillus pumilus [16] = assay: Antibacterial activity against penicillin-susceptible Bacillus pumilus CMCC 63202 assessed as bacterial growth inhibition by broth dilution method; format: functional; details: time 24 hrs; method in brief: as §4
Enterococcus faecalis [17] = assay: Antibacterial activity against vancomycin-resistant Enterococcus faecalis ATCC 51299 assessed as bacterial growth inhibition incubated for 24 hrs by CLSI protocol based broth microdilution method; format: functional
[18] = test system: Staphylococcus epidermidis; assay: Bactericidal activity against penicillin-resistant Staphylococcus epidermidis measured after 24 hrs by CLSI protocol based method; format: functional; method in brief: as §2
Bacillus pumilus [19] = assay: Bactericidal activity against penicillin-susceptible Bacillus pumilus CMCC 63202 measured after 24 hrs by CLSI protocol based method; format: functional; method in brief: as §5
Bacillus subtilis [20] = assay: Ratio of MBC to MIC against penicillin-susceptible Bacillus subtilis ATCC 9372; format: functional
Method in brief: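 Ratio of MBC to MIC, both measured by broth microdilution in MH broth (37 °C, 24 h); MBC was scored by subculturing clear wells onto tryptic soy agar for 24 h. Following CLSI, a ratio of 4 or less counts as bactericidal.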

Staphylococcus aureus [21] = assay: Bactericidal activity against erythromycin-susceptible Staphylococcus aureus ATCC 25923 measured after 24 hrs by CLSI protocol based method; format: functional; method in brief: as §2
Streptococcus pyogenes [22] = assay: Antibacterial activity against erythromycin-susceptible Streptococcus pyogenes clinical isolate 1 assessed as bacterial growth inhibition incubated for 24 hrs by CLSI protocol based broth microdilution method; format: functional
Enterococcus faecalis [23] = assay: Antibacterial activity against vancomycin-susceptible Enterococcus faecalis ATCC 29212 assessed as bacterial growth inhibition incubated for 24 hrs by CLSI protocol based broth microdilution method; format: functional
[24] = molecular target: T2, Cell division protein FtsZ (Escherichia coli K-12, UniProt P0A9A6); assay: Inhibition of FtsZ in Escherichia coli assessed as disruption of Z ring formation
T2 sequence (P0A9A6 whole entry): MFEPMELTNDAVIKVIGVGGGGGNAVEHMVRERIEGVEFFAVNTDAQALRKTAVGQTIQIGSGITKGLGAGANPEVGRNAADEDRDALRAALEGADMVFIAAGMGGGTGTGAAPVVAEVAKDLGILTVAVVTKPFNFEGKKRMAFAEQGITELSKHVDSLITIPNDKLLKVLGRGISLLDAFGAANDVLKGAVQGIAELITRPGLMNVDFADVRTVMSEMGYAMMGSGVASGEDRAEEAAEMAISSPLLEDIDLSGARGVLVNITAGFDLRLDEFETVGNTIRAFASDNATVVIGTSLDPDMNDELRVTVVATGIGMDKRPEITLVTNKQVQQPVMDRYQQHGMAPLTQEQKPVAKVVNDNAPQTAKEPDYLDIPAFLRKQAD

Staphylococcus aureus [25] = assay: Bactericidal activity against penicillin-resistant Staphylococcus aureus measured after 24 hrs by CLSI protocol based method; format: functional; method in brief: as §2
Staphylococcus aureus [26] = assay: Ratio of MBC to MIC against erythromycin-susceptible Staphylococcus aureus ATCC 25923; format: functional; method in brief: as §1

Question: For `C[n+]1cc2c3c(ccc2c2ccc4cc5c(cc4c21)OCO5)OCO3.[Cl-]` [SANGUINARIUM CHLORIDE], which MIC (Staphylococcus aureus [1]) is on record?
Answer: 4 µg/mL

Question: What about the MIC [2] of the same compound?
Answer: 8 µg/mL

Question: What about the Ratio (Staphylococcus aureus [3]) of the same compound?
Answer: 8

Question: And the MBC (Staphylococcus aureus [4])?
Answer: > 64 µg/mL

Question: What about the MIC (Enterococcus faecium [5]) of the same compound?
Answer: 32 µg/mL

Question: And the MIC (Pseudomonas aeruginosa)?
Answer: > 64 µg/mL

Question: What about the Ratio [6] of the same compound?
Answer: 64

Question: What about the MIC (Staphylococcus aureus [7]) of the same compound?
Answer: 8 µg/mL

Question: What about the MIC (Bacillus subtilis [8]) of the same compound?
Answer: 4 µg/mL

Question: And the MIC (Staphylococcus aureus [9])?
Answer: 8 µg/mL

Question: And the MIC (Streptococcus pyogenes [10])?
Answer: 2 µg/mL

Question: What about the MBC (Bacillus subtilis [11]) of the same compound?
Answer: 64 µg/mL

Question: What about the MIC (Enterococcus faecium [12]) of the same compound?
Answer: 64 µg/mL

Question: And the MIC (Staphylococcus aureus [13])?
Answer: 16 µg/mL

Question: What about the MIC (Escherichia coli) of the same compound?
Answer: 32 µg/mL

Question: What about the IC50 [14] of the same compound?
Answer: 2.72 µM

Question: And the Ratio (Bacillus pumilus [15])?
Answer: >64

Question: And the MIC (Bacillus pumilus [16])?
Answer: 4 µg/mL

Question: What about the MIC (Enterococcus faecalis [17]) of the same compound?
Answer: 32 µg/mL

Question: And the MIC [18]?
Answer: 64 µg/mL

Question: What about the MBC (Bacillus pumilus [19]) of the same compound?
Answer: > 64 µg/mL

Question: What about the Ratio (Bacillus subtilis [20]) of the same compound?
Answer: 16

Question: What about the MBC (Staphylococcus aureus [21]) of the same compound?
Answer: > 64 µg/mL

Question: And the MIC (Streptococcus pyogenes [22])?
Answer: 2 µg/mL

Question: What about the MIC (Enterococcus faecalis [23]) of the same compound?
Answer: 16 µg/mL

Question: What about the IC50 [24] of the same compound?
Answer: 12.5 µM

Question: And the MBC (Staphylococcus aureus [25])?
Answer: 128 µg/mL

Question: What about the Ratio (Staphylococcus aureus [26]) of the same compound?
Answer: >32

— ChEMBL document CHEMBL4837210 (Eur J Med Chem, 2021)
